Reference: publication PMC6130785 (ACS Omega, 2018)

Columns and labels:
[1] = target: T1, PIKFYVE (Homo sapiens, UniProt Q9Y2I7); assay: Lipid kinase competition assay; assay type: binding; settings: Table 2 / Figure 3 compound series, standard dose-response curve
Summary of the method: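 Competition binding: biotinylated kinase-specific control ligand on streptavidin magnetic beads formed affinity resin. DNA-tagged PIKFYVE, liganded beads and test compound were combined. Bound kinase was eluted and quantified by qPCR of its DNA tag. Kinase amount was plotted against test compound concentration, and Kd was fitted to a standard dose–response curve using the Hill equation.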

[2] = target: T1, PIKFYVE; assay: PIKFYVE inhibition assay; assay type: biochemical

T1 sequence (Q9Y2I7 whole entry): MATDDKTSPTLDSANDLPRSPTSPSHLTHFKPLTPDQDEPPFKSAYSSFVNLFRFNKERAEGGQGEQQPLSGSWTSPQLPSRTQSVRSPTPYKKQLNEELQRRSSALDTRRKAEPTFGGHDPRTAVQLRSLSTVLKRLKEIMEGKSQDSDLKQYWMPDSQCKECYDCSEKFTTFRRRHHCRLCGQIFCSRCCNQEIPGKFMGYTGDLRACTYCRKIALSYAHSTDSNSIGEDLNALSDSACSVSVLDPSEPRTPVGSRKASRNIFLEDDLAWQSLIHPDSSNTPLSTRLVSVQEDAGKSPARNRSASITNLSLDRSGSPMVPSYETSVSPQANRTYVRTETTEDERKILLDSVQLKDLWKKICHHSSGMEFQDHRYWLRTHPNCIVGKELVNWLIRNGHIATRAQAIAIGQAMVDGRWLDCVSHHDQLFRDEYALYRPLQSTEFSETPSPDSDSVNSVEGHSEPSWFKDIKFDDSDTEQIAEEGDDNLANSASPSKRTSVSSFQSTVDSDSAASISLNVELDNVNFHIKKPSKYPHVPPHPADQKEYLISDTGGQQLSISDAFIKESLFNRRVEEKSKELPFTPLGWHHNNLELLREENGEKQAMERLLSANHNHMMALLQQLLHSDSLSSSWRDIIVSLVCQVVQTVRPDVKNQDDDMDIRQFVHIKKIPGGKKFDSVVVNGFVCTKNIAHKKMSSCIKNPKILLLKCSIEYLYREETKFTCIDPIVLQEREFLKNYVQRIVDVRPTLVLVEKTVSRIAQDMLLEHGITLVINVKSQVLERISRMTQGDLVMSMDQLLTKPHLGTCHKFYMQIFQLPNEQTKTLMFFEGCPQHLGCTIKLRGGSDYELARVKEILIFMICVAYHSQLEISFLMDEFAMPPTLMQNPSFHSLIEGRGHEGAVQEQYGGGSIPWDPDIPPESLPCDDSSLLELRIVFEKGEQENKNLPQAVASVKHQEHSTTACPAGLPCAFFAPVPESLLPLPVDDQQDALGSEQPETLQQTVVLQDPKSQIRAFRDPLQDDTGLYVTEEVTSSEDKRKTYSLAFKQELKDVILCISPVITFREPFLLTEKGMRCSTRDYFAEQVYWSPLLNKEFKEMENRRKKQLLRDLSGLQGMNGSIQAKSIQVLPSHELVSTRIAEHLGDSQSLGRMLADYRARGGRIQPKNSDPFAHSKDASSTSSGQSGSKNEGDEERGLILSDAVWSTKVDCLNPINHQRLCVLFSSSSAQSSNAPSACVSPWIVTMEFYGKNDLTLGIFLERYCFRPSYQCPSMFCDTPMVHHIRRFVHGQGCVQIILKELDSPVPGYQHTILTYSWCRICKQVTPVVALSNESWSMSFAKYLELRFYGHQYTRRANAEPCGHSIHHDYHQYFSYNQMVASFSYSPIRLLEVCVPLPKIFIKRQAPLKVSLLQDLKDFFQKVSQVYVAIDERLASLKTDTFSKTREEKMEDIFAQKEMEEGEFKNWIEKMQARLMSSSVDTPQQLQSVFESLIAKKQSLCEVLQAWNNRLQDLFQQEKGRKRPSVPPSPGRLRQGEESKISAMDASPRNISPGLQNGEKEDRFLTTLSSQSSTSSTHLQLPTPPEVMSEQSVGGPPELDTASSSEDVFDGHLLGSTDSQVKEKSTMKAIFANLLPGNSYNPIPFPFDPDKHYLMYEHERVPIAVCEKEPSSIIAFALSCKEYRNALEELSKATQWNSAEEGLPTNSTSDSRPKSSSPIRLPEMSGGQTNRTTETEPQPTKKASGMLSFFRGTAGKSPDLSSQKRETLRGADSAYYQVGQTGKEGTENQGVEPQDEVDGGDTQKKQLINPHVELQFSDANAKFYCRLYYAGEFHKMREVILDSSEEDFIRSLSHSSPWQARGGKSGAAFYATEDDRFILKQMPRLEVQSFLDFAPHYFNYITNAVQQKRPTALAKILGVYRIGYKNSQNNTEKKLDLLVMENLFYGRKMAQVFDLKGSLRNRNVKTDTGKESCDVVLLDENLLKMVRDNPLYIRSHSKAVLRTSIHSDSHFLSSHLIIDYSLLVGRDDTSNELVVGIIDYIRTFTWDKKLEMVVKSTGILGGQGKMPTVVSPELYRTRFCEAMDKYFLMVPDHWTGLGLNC

Structure (SMILES): CCOC(=O)c1[nH]c2ccc(OC)cc2c1/C=C/C(=O)c1ccncc1 [2l, (E)-Ethyl 5-Methoxy-3-(3-oxo-3-(pyridin-4-yl)prop-1-en-1-yl)-[1H]-indole-2-carboxylate]
- Kd [1]: > 500 nM
- IC50 [2]: 446 nM
